Measured values pooled from the literature.
Compare with care: the assays were run in different laboratories.
Target: Serine/threonine-protein kinase SBK1 (SBK1, Homo sapiens, UniProt Q52WX2)

The remaining binding of `CNC(=O)[C@@H]1CC[C@@H](n2c(-c3ccc4cnccc4c3)nc3ccc(C(=O)NCc4cccc(C(N)=O)c4)cc32)C1` is reported as 100% (binding, competition with immobilised ligand; 1 µM).
`O=C(NCC1CCOCC1)c1n[nH]cc1NC(=O)c1c(F)cccc1F` has a remaining binding of 70% (binding, competition with immobilised ligand; 1 µM).
`CN(CCCC(F)(F)F)c1nccc(-c2cnn3ncccc23)n1` has a remaining binding of 85% (binding; 1 µM).
With `O=C(NCc1ncc(C(F)(F)F)cc1Cl)c1ccc2c(c1)C1(CCS(=O)(=O)CC1)[C@H](C1CC1)N2S(=O)(=O)c1ccc(F)cc1` the remaining binding was 97% (cell-free assay, competition with immobilised ligand; 1 µM).
For `Cc1cnc(Nc2ccc(C(=O)N3CCC(N4CCCC4)CC3)cc2)nc1-c1cc2ccccc2s1`, the remaining binding was 51% (binding, competition with immobilised ligand; 1 µM).
`C[C@@H]1CCN(c2nccc(-c3cnn4ncccc34)n2)C1` gave a remaining binding of 85% (binding; 1 µM).
With `O=C(c1ccc(Nc2nccc(-c3cc4ccccc4s3)n2)cc1)N1CCC(N2CCCC2)CC1` the remaining binding was 88% (binding, competition with immobilised ligand; 1 µM).
The remaining binding of `FC(F)(F)Oc1cccc(-c2cnc3ccc(-c4ccncc4)nn23)c1` is reported as 85% (binding, competition with immobilised ligand; 5 µM).
`COc1cnc(Nc2cccc(S(N)(=O)=O)c2)nc1N1CCN(c2ccccc2)C(=O)C1` gave a remaining binding of 61% (binding, competition with immobilised ligand; 1 µM).
The remaining binding of `O=S(=O)(NC1CCC(c2cc(F)ccc2F)(S(=O)(=O)c2ccc(Cl)cc2)CC1)C(F)(F)F` (stereo not shown) is reported as 75% (cell-free assay, competition with immobilised ligand; 1 µM).
`C=CC(=O)N1CCC(C(=O)NCC(=O)N2CCN(c3nc(-c4cnc(N)nc4C(F)F)nc(N4CCOCC4)n3)CC2)CC1` has a remaining binding of 100% (binding, competition with immobilised ligand; 1 µM).
With `C[C@H](c1cccc(C#N)c1)n1cc(Cl)cc(C(N)=O)c1=N` the remaining binding was 83% (cell-free assay, competition with immobilised ligand; 1 µM).
The remaining binding of `O=C(NCCCN1CCOCC1)c1ccc(Nc2nccc(-c3cc4ccccc4s3)n2)cc1` is reported as 71% (binding, competition with immobilised ligand; 1 µM).
The remaining binding of `c1cnn2ncc(-c3ccnc(N4CCC45COC5)n3)c2c1` is reported as 65% (binding; 1 µM).
`Cc1cc(-n2nc(Cc3cc(F)cc(C(F)(F)F)c3)nc2C)ccc1C(N)=O` gave a remaining binding of 98% (cell-free assay, competition with immobilised ligand; 1 µM).
`CCN1CCN(Cc2ccc(C(=O)Nc3ccc(C)c(Oc4ccc5c(c4)CC(=O)N5)c3)cc2C(F)(F)F)CC1` has a remaining binding of 76% (binding, competition with immobilised ligand; 1 µM).
`CN(c1nccc(-c2cnn3ncccc23)n1)C1CC1` gave a remaining binding of 100% (binding; 1 µM).
`CO[C@@H](C)c1c(Nc2ccc([C@H](N(C)C(=O)C3CCS(=O)(=O)CC3)C(F)(F)F)cc2)cnc2cc(Cl)nn12` has a remaining binding of 100% (cell-free assay, competition with immobilised ligand; 1 µM).
The remaining binding of `F[C@@H]1CCN(c2nccc(-c3cnn4ncccc34)n2)C1` is reported as 100% (binding; 1 µM).
`CCCCN(CCCC)C(=O)CN1C[C@H](c2cc(OC)c3c(c2)OCO3)[C@@H](C(=O)O)[C@@H]1CC(C)(C)CCC` gave a remaining binding of 76.5% (cell-free assay, competition with immobilised ligand; 1 µM).
The remaining binding of `C[C@@H](c1ccc(-n2cnc3c(N)ncnc32)cc1)N1CCc2nn(C)c(Cc3ccccc3)c2C1=O` is reported as 69% (binding, competition with immobilised ligand; 0.1 µM).
For `N[C@H]1CCN(c2nccc(-c3cnn4ncccc34)n2)C1`, the remaining binding was 83% (binding; 1 µM).
